High-throughput results (PubChem BioAssay)
L major viab: Leishmania major promastigote growth inhibition, primary screen; Leishmania major promastigotes, resazurin fluorescence viability; inhibition, % at 10 µM; 9% of 200,000 active; in the data active = inhibition above about 50%;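 also: promastigotes grown with compound for 44 hours at 28 °C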
ABCG2 block: ABCG2 efflux pump inhibitors, primary screen, multiplex with ABCB1, IgMXP3 cells, flow cytometry | 0.1% of 190,000 active | Broad substrate specificity ATP-binding cassette transporter ABCG2 (Homo sapiens), Q9UNQ0 | AID 1325, 2008 | JC-1 efflux | inhibition, % at 6.6 µM;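 active = inhibition above 80%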
Target sequence (Q9UNQ0 whole entry, looked up): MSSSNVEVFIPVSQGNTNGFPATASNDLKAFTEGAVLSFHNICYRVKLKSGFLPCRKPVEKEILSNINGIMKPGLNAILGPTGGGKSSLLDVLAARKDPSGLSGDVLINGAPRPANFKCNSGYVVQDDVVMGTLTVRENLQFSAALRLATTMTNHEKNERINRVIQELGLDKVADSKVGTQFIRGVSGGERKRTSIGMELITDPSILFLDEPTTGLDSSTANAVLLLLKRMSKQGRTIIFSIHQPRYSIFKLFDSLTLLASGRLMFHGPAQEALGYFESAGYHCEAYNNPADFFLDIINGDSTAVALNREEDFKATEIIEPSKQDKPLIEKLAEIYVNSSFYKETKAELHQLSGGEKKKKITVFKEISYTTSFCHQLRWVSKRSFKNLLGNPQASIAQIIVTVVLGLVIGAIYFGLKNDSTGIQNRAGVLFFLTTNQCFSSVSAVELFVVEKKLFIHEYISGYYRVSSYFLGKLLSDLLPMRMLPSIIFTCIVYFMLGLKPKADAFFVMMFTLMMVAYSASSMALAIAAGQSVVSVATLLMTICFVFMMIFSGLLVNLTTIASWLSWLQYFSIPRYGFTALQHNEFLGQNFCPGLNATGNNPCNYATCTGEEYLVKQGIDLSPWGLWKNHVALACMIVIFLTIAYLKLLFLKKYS
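Measure – % inhibition of efflux relative to nicardipine and DMSO · Test system – ABCG2 IgMXP3 and barcoded ABCB1 CCRF-Adr cell mix · Control set – nicardipine as high control, DMSO as low control · Compound – one concentration, 6.6 µM final · Signal – flow cytometry of retained JC-1 fluorescence · Timing – 10 min exposure at 25 °C with rotation, no wash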
WT yeast gro inh: growth inhibition of WT strain, primary screen, mitochondrial fusion inhibitor project, WT and mutant strains, chemical genetic; mitochondrial fusion phenotypic screen; inhibition, % at 10 µM; 2.1% of 190,000 active; AID 1362, 2008; in the data active = inhibition above about 58%; tested in S. cerevisiae
ABCB1 inh: ABCB1 efflux pump inhibitors, primary screen, cell-based, multiplex, flow cytometry, ABCG2 counter-screen; CCRF-Adr cells, JC-1 efflux; ATP-dependent translocase ABCB1 (Homo sapiens), P08183; AID 1326, 2008; 0.067% of 190,000 active; inhibition, % at 6.6 µM; in the data active = inhibition above about 40%;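 also: higher value means more JC-1 retained so stronger ABCB1 efflux block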
RAM inhibit: inhibitors of the yeast RAM network, primary screen, dse1pr::URA3 reporter, 5-FOA selection; inhibition, % at 50 µM; S. cerevisiae dse1pr::URA3 reporter, 5-FOA growth OD615, 2 d; analog-sensitive cbk1-as2 kinase mutant strain; AID 868, 2007; 1.8% of 190,000 active;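 active = inhibition above a set limit, 3 SD over mean compound inhibition, cut at about 8.4% in these data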;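 also: inhibition rescues growth on 5-FOA so higher OD means more RAM inhibition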
Large screens that a line does not name were inactive. Shown are actives, neighbours in structure and some others; about 12% of the full set was active somewhere.

CC(CCCC(C)(C)O)NCc1cn[nH]c1-c1ccc2c(c1)OCO2 (centres undefined)	none
Cc1ccc(COc2ccccc2C(=S)N2CCCC2)cc1	L major viab 76, WT yeast gro inh 61
O=C(Nc1nnc(-c2ccccn2)o1)c1cccc(Cl)c1	L major viab 51
N=C1S/C(=C\c2cn[nH]c2-c2ccc(F)cc2)C(=O)N1c1ccccc1F	none
CC1(C)Cc2ccccc2C(=O)N1	none
COc1ccccc1-c1nn2c(-c3ccco3)nnc2s1	L major viab 66.7
COC(=O)Cc1ccc(NC(=S)Nc2cccc(C)n2)cc1	none
COc1cc(/C=C2\SC(=O)N(CC(=O)Nc3cccc(C)c3)C2=O)cc([N+](=O)[O-])c1O	none
COc1ccc2c(c1OC)C(=O)OC2Nc1nc(-c2ccc(-c3ccccc3)cc2)cs1 (centres undefined)	L major viab 52
Cn1cc([C@@H]2C[C@H]3CN(C4CCCC4)C(=O)[C@]34CCCN24)c(-c2ccccc2)n1	none
COc1cc2c(cc1NS(=O)(=O)N1CCCCC1)oc1ccccc12	L major viab 96, WT yeast gro inh 80
COc1cc(C(=O)NC(C(=O)Nc2cccc(C(C)=O)c2)C(C)C)cc(OC)c1OC (centres undefined)	none
COCCN(Cc1cc2cccc(C)c2[nH]c1=O)C(=O)c1ccccc1	none
Nc1ccc(Nc2nc(-c3ccncc3)cs2)cc1	L major viab 81.0
C=CCc1cc(Cl)ccc1OCCNCCOC	L major viab 95.0
Cc1ccc(C2SCCN2C(=O)c2ccc([N+](=O)[O-])cc2)cc1 (centres undefined)	L major viab 50
CCOc1ccc(CN2CCN(Cc3nc(C(C)C)cs3)CC2CCO)cc1 (centres undefined)	L major viab 81.1
CC1CCCN(CC(O)COCC2COc3ccccc3O2)C1 (centres undefined)	L major viab 85.9
CN(C)c1ccc(C2CC(c3ccccc3)=Nc3nc(-c4ccccc4)cn32)cc1 (centres undefined)	L major viab 91
Cc1cc(C(=O)OCC(=O)NCc2ccco2)c(C)o1	none
Cc1ccccc1NC(=O)CSc1nc(COc2ccccc2)nc2ccccc12	RAM inhibit 9.7
O=C(NC1CCCC1)c1ccc([N+](=O)[O-])s1	L major viab 98.0
Cc1onc(-c2ccccc2Cl)c1C(=O)Nc1nnc(-c2ccc(Br)cc2)s1	WT yeast gro inh 68
CN(CC(O)COCc1cccs1)C1CCCCC1 (centres undefined)	none
COc1ccccc1NC(C)C(=O)N/N=C/c1ccccc1OCc1cccc(Br)c1 (centres undefined)	none
Cc1nc(NC2=NCN(C3CCCCC3C)CN2)nc2ccccc12 (centres undefined)	WT yeast gro inh 86.4
COc1cccc(OC)c1-c1nn2c(-c3cc(-c4ccccc4)n[nH]3)nnc2s1	L major viab 61.2
Cc1nc(NC2=NCN(CCc3ccccc3)CN2)nc2c(C)cccc12	L major viab 95.8 (no result: ABCG2 block, WT yeast gro inh, ABCB1 inh, RAM inhibit)
O=C(NCCN1CCc2ccccc2C1)C1CCN(S(=O)(=O)N2CCC3(CC2)OCCO3)CC1	none
COc1cc(/C=c2\s/c(=C\C(=O)C(C)(C)C)[nH]c2=O)cc(OC)c1OC	RAM inhibit 8.8
COc1ccc(S(=O)(=O)NCC2CCCN(Cc3ccccc3C)C2)cc1 (centres undefined)	L major viab 98.8
O=C(CSc1nnc(-c2ccccc2Br)o1)Nc1cccc2ccccc12	none
CC1CCCCC1NC(=S)NC(=O)c1sc2ccccc2c1Cl (centres undefined)	none
Nc1[nH]n2c(=O)c3c(nc2c1N=Nc1ccccc1)CCCC3	L major viab 91, WT yeast gro inh 80
O=C(Nc1nc2ccc(Cl)cc2s1)c1ccc(N2CCCCC2)c([N+](=O)[O-])c1	none
CCCNC(=O)CSc1nnc(-c2ccccc2Br)n1-c1cccc(C(F)(F)F)c1	L major viab 79
CCN(C(=O)c1ccnn1C)c1ccccc1	none
O=C(O)c1cc(NC(=O)c2ccccc2[N+](=O)[O-])ccc1O	none
COc1ccc(C(=S)N2CCN(C)CC2)cc1	L major viab 85 (no result: WT yeast gro inh)
CCOC(=O)c1ccc(NC(=O)CCSCCc2ccccn2)cc1	none
CC(=O)c1nnn(-c2ccc([N+](=O)[O-])cc2C)c1C	none
O=c1cc(CN2CCN(c3cccc(Cl)c3)CC2)c2cc(O)c(-c3ccccc3)cc2o1	none
COc1ccc(C2=NN(CN3C(=O)C(=O)c4ccccc43)C(c3ccc(OC)cc3)C2)cc1 (centres undefined)	none
CCNS(=O)(=O)c1ccc(CCC(=O)NCc2ccc(C)cc2)cc1	none
COc1ccc2c(c1)Cc1sc(NC(=O)c3cccnc3)nc1-2	L major viab 55.0
COc1ccc(N2CCN(C(c3nnnn3CCc3ccccc3)C(C)C)CC2)cc1 (centres undefined)	L major viab 88.8
CC(C)CC(NC(N)=O)C(=O)Nc1ccc(Oc2ccccc2)cc1 (centres undefined)	none
C/C(=N\NC(=O)c1c[nH]c2ccccc12)c1ccccn1	L major viab 100
COc1cc(CNn2cn[nH]c2=S)cc(Cl)c1OCc1ccc(F)cc1	WT yeast gro inh 66.0
CC1=C(C#N)C(Nc2ccc(C)cn2)(C(F)(F)F)C(=O)N1 (centres undefined)	none
COc1ccccc1OCC#CCNC1CCCCC1C (centres undefined)	L major viab 77.7
COc1ccc(CNC(=S)NC2CCCC2)cc1	none
CN(CCOc1ccc(-c2ccn(S(=O)(=O)c3cccc4ccccc34)n2)cc1)c1ccccn1	none
C=CCNC(=S)N1CCN(Cc2ccccc2)CC1	none
CN(C)C=NC(=O)c1cc(C(=O)c2ccccc2)c[nH]1	none
Cc1cccc(N=Nc2ccc(O)c3ncccc23)c1	L major viab 100, WT yeast gro inh 65
CN1CCN(CCCNC(=O)c2ccc(/C=C3\Sc4ccccc4N(Cc4ccc(F)cc4)C3=O)cc2)CC1	L major viab 100.3
Cc1ccc(-n2c(SCC(=O)NCCN3C(=O)CSC3=O)nnc2-c2cccc(C)c2)cc1	none
COc1ccc(Cn2nnnc2C(c2ccc(F)cc2)N2CCN(C3CCCC3)CC2)cc1 (centres undefined)	none
c1ccc(CN2CCN(c3nc(N4CCOCC4)c4ccccc4n3)CC2)cc1	none (no result: ABCG2 block, WT yeast gro inh, ABCB1 inh, RAM inhibit)
Cc1ccccc1OCCn1cc(C(=S)N2CCN(C)CC2)c2ccccc21	L major viab 79
C=CCC1(N(C(C)=O)c2ccccc2C)CCCCC1	none
COc1ccc2c(COC(=O)CNC(=O)C34CC5CC(CC(C5)C3)C4)cc(=O)oc2c1	none
CCOC(=O)c1cc(C(=O)c2cccs2)n2ccc(C(C)=O)cc12	RAM inhibit 8.5
